Reference: ChEMBL document CHEMBL4689842, “EUbOPEN Chemogenomics Library wave 1” (2021)

System: U2OS
Test: Multiplex assay against U2OS
Type: toxicity, cell-based
Conditions: human
In short: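 Tubulin, mitochondrial-mass and membrane-permeability phenotypes are per cents of healthy-nucleus cells. Cells were gated by CellPathfinder machine learning into Hoechst high-intensity objects or normal cells, normal cells into healthy, pyknosed or fragmented nuclei, and pyknosed cells into mitotic or apoptotic. Before that, live cells stained at seeding with Hoechst33342, BioTracker Green Microtubule Cytoskeleton Dye, MitoTracker Red and Annexin V Alexa Fluor 680 were imaged on a CQ1 microscope at 37°C and 5% CO2 after compound addition.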

[1] = 12 h, 1 µM, compound concentration 1 uM, replicate 1
[2] = 12 h, 1 µM, compound concentration 1 uM, replicate 2
[3] = 12 h, 10 µM, compound concentration 10 uM, replicate 1
[4] = 12 h, 10 µM, compound concentration 10 uM, replicate 2
[5] = 24 h, 1 µM, compound concentration 1 uM, replicate 1
[6] = 24 h, 1 µM, compound concentration 1 uM, replicate 2
[7] = 24 h, 10 µM, compound concentration 10 uM, replicate 1
[8] = 24 h, 10 µM, compound concentration 10 uM, replicate 2

**Q.** For `CCOC(=O)CCNc1cc(N2CCc3ccccc3CC2)nc(-c2ccccn2)n1`, which “Population Apoptotic (%)” value [1] is on record?
**A.** 37%

**Q.** And the “Population Fragmented Nuclei (%)” value [1]?
**A.** 7%

**Q.** What about the “Population Healthy Nuclei (%)” value [1] of the same compound?
**A.** 85%

**Q.** What about the “Population Hoechst High Intensity Objects (%)” value [1] of the same compound?
**A.** 3%

**Q.** And the “Population Membrane Permeable-Phenotype (%)” value [1]?
**A.** 14%

**Q.** And the “Population Mitochondria Different-Phenotype (%)” value [1]?
**A.** 40%

**Q.** And the “Population Mitotic Cells (%)” value [1]?
**A.** 62%

**Q.** What about the “Population Normal (%)” value [1] of the same compound?
**A.** 96%

**Q.** And the “Population Pyknosed Nuclei (%)” value [1]?
**A.** 6%

**Q.** What about the “Population Tubulin-Different-Phenotype (%)” value [1] of the same compound?
**A.** 30%

**Q.** What about the “Total Cell Count” value [1] of the same compound?
**A.** 244

**Q.** What about the “Population Apoptotic (%)” value [2] of the same compound?
**A.** 45%

**Q.** And the “Population Fragmented Nuclei (%)” value [2]?
**A.** 4%

**Q.** And the “Population Healthy Nuclei (%)” value [2]?
**A.** 86%

**Q.** What about the “Population Hoechst High Intensity Objects (%)” value [2] of the same compound?
**A.** 8%

**Q.** And the “Population Membrane Permeable-Phenotype (%)” value [2]?
**A.** 13%

**Q.** And the “Population Mitochondria Different-Phenotype (%)” value [2]?
**A.** 27%

**Q.** What about the “Population Mitotic Cells (%)” value [2] of the same compound?
**A.** 54%

**Q.** What about the “Population Normal (%)” value [2] of the same compound?
**A.** 91%

**Q.** What about the “Population Pyknosed Nuclei (%)” value [2] of the same compound?
**A.** 9%

**Q.** And the “Population Tubulin-Different-Phenotype (%)” value [2]?
**A.** 23%

**Q.** What about the “Total Cell Count” value [2] of the same compound?
**A.** 141

**Q.** And the “Population Apoptotic (%)” value [3]?
**A.** 46%

**Q.** What about the “Population Fragmented Nuclei (%)” value [3] of the same compound?
**A.** 7%

**Q.** What about the “Population Healthy Nuclei (%)” value [3] of the same compound?
**A.** 82%

**Q.** What about the “Population Hoechst High Intensity Objects (%)” value [3] of the same compound?
**A.** 5%

**Q.** And the “Population Membrane Permeable-Phenotype (%)” value [3]?
**A.** 11%

**Q.** And the “Population Mitochondria Different-Phenotype (%)” value [3]?
**A.** 32%

**Q.** What about the “Population Mitotic Cells (%)” value [3] of the same compound?
**A.** 53%

**Q.** What about the “Population Normal (%)” value [3] of the same compound?
**A.** 94%

**Q.** And the “Population Pyknosed Nuclei (%)” value [3]?
**A.** 10%

**Q.** And the “Population Tubulin-Different-Phenotype (%)” value [3]?
**A.** 34%

**Q.** What about the “Total Cell Count” value [3] of the same compound?
**A.** 133

**Q.** And the “Population Apoptotic (%)” value [4]?
**A.** 40%

**Q.** And the “Population Fragmented Nuclei (%)” value [4]?
**A.** 3%

**Q.** What about the “Population Healthy Nuclei (%)” value [4] of the same compound?
**A.** 92%

**Q.** What about the “Population Hoechst High Intensity Objects (%)” value [4] of the same compound?
**A.** 9%

**Q.** And the “Population Membrane Permeable-Phenotype (%)” value [4]?
**A.** 9%

**Q.** And the “Population Mitochondria Different-Phenotype (%)” value [4]?
**A.** 29%

**Q.** What about the “Population Mitotic Cells (%)” value [4] of the same compound?
**A.** 60%

**Q.** And the “Population Normal (%)” value [4]?
**A.** 90%

**Q.** And the “Population Pyknosed Nuclei (%)” value [4]?
**A.** 3%

**Q.** What about the “Population Tubulin-Different-Phenotype (%)” value [4] of the same compound?
**A.** 26%

**Q.** What about the “Total Cell Count” value [4] of the same compound?
**A.** 126

**Q.** What about the “Population Apoptotic (%)” value [5] of the same compound?
**A.** 33%

**Q.** And the “Population Fragmented Nuclei (%)” value [5]?
**A.** 5%

**Q.** What about the “Population Healthy Nuclei (%)” value [5] of the same compound?
**A.** 91%

**Q.** What about the “Population Hoechst High Intensity Objects (%)” value [5] of the same compound?
**A.** 1%

**Q.** What about the “Population Membrane Permeable-Phenotype (%)” value [5] of the same compound?
**A.** 11%

**Q.** What about the “Population Mitochondria Different-Phenotype (%)” value [5] of the same compound?
**A.** 36%

**Q.** And the “Population Mitotic Cells (%)” value [5]?
**A.** 66%

**Q.** And the “Population Normal (%)” value [5]?
**A.** 98%

**Q.** What about the “Population Pyknosed Nuclei (%)” value [5] of the same compound?
**A.** 3%

**Q.** What about the “Population Tubulin-Different-Phenotype (%)” value [5] of the same compound?
**A.** 36%

**Q.** What about the “Total Cell Count” value [5] of the same compound?
**A.** 264

**Q.** And the “Population Apoptotic (%)” value [6]?
**A.** 16%

**Q.** And the “Population Fragmented Nuclei (%)” value [6]?
**A.** 8%

**Q.** And the “Population Healthy Nuclei (%)” value [6]?
**A.** 87%

**Q.** What about the “Population Hoechst High Intensity Objects (%)” value [6] of the same compound?
**A.** 10%

**Q.** And the “Population Membrane Permeable-Phenotype (%)” value [6]?
**A.** 10%

**Q.** And the “Population Mitochondria Different-Phenotype (%)” value [6]?
**A.** 28%

**Q.** And the “Population Mitotic Cells (%)” value [6]?
**A.** 83%

**Q.** And the “Population Normal (%)” value [6]?
**A.** 89%

**Q.** And the “Population Pyknosed Nuclei (%)” value [6]?
**A.** 4%

**Q.** And the “Population Tubulin-Different-Phenotype (%)” value [6]?
**A.** 23%

**Q.** What about the “Total Cell Count” value [6] of the same compound?
**A.** 146

**Q.** What about the “Population Apoptotic (%)” value [7] of the same compound?
**A.** 64%

**Q.** What about the “Population Fragmented Nuclei (%)” value [7] of the same compound?
**A.** 7%

**Q.** And the “Population Healthy Nuclei (%)” value [7]?
**A.** 83%

**Q.** What about the “Population Hoechst High Intensity Objects (%)” value [7] of the same compound?
**A.** 5%

**Q.** What about the “Population Membrane Permeable-Phenotype (%)” value [7] of the same compound?
**A.** 7%

**Q.** What about the “Population Mitochondria Different-Phenotype (%)” value [7] of the same compound?
**A.** 37%

**Q.** What about the “Population Mitotic Cells (%)” value [7] of the same compound?
**A.** 35%

**Q.** What about the “Population Normal (%)” value [7] of the same compound?
**A.** 94%

**Q.** What about the “Population Pyknosed Nuclei (%)” value [7] of the same compound?
**A.** 8%

**Q.** And the “Population Tubulin-Different-Phenotype (%)” value [7]?
**A.** 13%

**Q.** What about the “Total Cell Count” value [7] of the same compound?
**A.** 181

**Q.** What about the “Population Apoptotic (%)” value [8] of the same compound?
**A.** 81%

**Q.** And the “Population Fragmented Nuclei (%)” value [8]?
**A.** 4%

**Q.** And the “Population Healthy Nuclei (%)” value [8]?
**A.** 88%

**Q.** And the “Population Hoechst High Intensity Objects (%)” value [8]?
**A.** 7%

**Q.** And the “Population Membrane Permeable-Phenotype (%)” value [8]?
**A.** 8%

**Q.** And the “Population Mitochondria Different-Phenotype (%)” value [8]?
**A.** 36%

**Q.** And the “Population Mitotic Cells (%)” value [8]?
**A.** 18%

**Q.** And the “Population Normal (%)” value [8]?
**A.** 92%

**Q.** And the “Population Pyknosed Nuclei (%)” value [8]?
**A.** 7%

**Q.** What about the “Population Tubulin-Different-Phenotype (%)” value [8] of the same compound?
**A.** 9%

**Q.** What about the “Total Cell Count” value [8] of the same compound?
**A.** 165
